“And” between values parts separate entries of the source, which are not always exact repeats. Identical values can stand only once.
System: U2OS
Assay: Multiplex assay against U2OS
Format: toxicity, cell-based
Details: human
Outline: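 On a CQ1 microscope at 37°C and 5% CO2, live cells were imaged after compound addition. They had been stained at seeding with Hoechst33342, BioTracker Green Microtubule Cytoskeleton Dye, MitoTracker Red and Annexin V Alexa Fluor 680. CellPathfinder machine-learning gating assigned cells to Hoechst high-intensity objects or normal cells, normal cells to healthy, pyknosed or fragmented nuclei, and pyknosed cells to mitotic or apoptotic. Tubulin, mitochondrial-mass and membrane-permeability phenotypes are per cents of healthy-nucleus cells.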

[1] = 12 h, 1 µM, compound concentration 1 uM
[2] = 12 h, 10 µM, compound concentration 10 uM
[3] = 24 h, 1 µM, compound concentration 1 uM
[4] = 24 h, 10 µM, compound concentration 10 uM
[5] = 48 h, 1 µM, compound concentration 1 uM
[6] = 48 h, 10 µM, compound concentration 10 uM

CC(/C=C1\SC(=S)N(CCCC(=O)Nc2ccc(C(=O)O)c(O)c2)C1=O)=C\c1ccccc1
Population Apoptotic (%) [1]: 94% and 100%
Population Fragmented Nuclei (%) [1]: 26% and 12%
Population Healthy Nuclei (%) [1]: 64% and 80%
Population Hoechst High Intensity Objects (%) [1]: 3% and 4%
Population Membrane Permeable-Phenotype (%) [1]: 4% and 3%
Population Mitochondria Different-Phenotype (%) [1]: 1% and 2%
Population Mitotic Cells (%) [1]: 5% and 0%
Population Normal (%) [1]: 96% and 95%
Population Pyknosed Nuclei (%) [1]: 8% and 7%
Population Tubulin-Different-Phenotype (%) [1]: 3% and 0%
Total Cell Count [1]: 205 and 133
Population Apoptotic (%) [2]: 91% and 72%
Population Fragmented Nuclei (%) [2]: 28% and 16%
Population Healthy Nuclei (%) [2]: 61% and 72%
Population Hoechst High Intensity Objects (%) [2]: 3% and 0%
Population Membrane Permeable-Phenotype (%) [2]: 12% and 4%
Population Mitochondria Different-Phenotype (%) [2]: 2% and 1%
Population Normal (%) [2]: 96% and 100%
Population Pyknosed Nuclei (%) [2]: 9% and 10%
Population Tubulin-Different-Phenotype (%) [2]: 4% and 5%
Total Cell Count [2]: 241 and 101
Population Apoptotic (%) [3]: 83% and 94%
Population Fragmented Nuclei (%) [3]: 25% and 9%
Population Healthy Nuclei (%) [3]: 64% and 79%
Population Hoechst High Intensity Objects (%) [3]: 3% and 1%
Population Membrane Permeable-Phenotype (%) [3]: 4% and 10%
Population Mitochondria Different-Phenotype (%) [3]: 1%
Population Normal (%) [3]: 96% and 98%
Population Pyknosed Nuclei (%) [3]: 10%
Population Tubulin-Different-Phenotype (%) [3]: 1%
Total Cell Count [3]: 247 and 177
Population Apoptotic (%) [4]: 88% and 53%
Population Fragmented Nuclei (%) [4]: 26% and 16%
Population Healthy Nuclei (%) [4]: 64% and 72%
Population Hoechst High Intensity Objects (%) [4]: 2% and 0%
Population Membrane Permeable-Phenotype (%) [4]: 7%
Population Mitochondria Different-Phenotype (%) [4]: 3% and 6%
Population Normal (%) [4]: 97% and 100%
Population Pyknosed Nuclei (%) [4]: 8% and 11%
Population Tubulin-Different-Phenotype (%) [4]: 3% and 6%
Total Cell Count [4]: 298 and 111
Population Apoptotic (%) [5]: 93% and 78%
Population Fragmented Nuclei (%) [5]: 16% and 11%
Population Healthy Nuclei (%) [5]: 74% and 79%
Population Hoechst High Intensity Objects (%) [5]: 2% and 3%
Population Membrane Permeable-Phenotype (%) [5]: 5% and 4%
Population Mitochondria Different-Phenotype (%) [5]: 1% and 3%
Population Normal (%) [5]: 97% and 96%
Population Pyknosed Nuclei (%) [5]: 8% and 9%
Population Tubulin-Different-Phenotype (%) [5]: 1% and 2%
Total Cell Count [5]: 368 and 253
Population Apoptotic (%) [6]: 97% and 82%
Population Fragmented Nuclei (%) [6]: 19% and 16%
Population Healthy Nuclei (%) [6]: 68% and 73%
Population Hoechst High Intensity Objects (%) [6]: 2% and 1%
Population Membrane Permeable-Phenotype (%) [6]: 6% and 4%
Population Mitochondria Different-Phenotype (%) [6]: 2% and 1%
Population Normal (%) [6]: 97% and 98%
Population Pyknosed Nuclei (%) [6]: 12% and 10%
Population Tubulin-Different-Phenotype (%) [6]: 4% and 0%
Total Cell Count [6]: 396 and 170

Cc1ccc(-c2ccc(F)cc2COc2ccc(CCC(=O)O)cc2)cc1
Population Apoptotic (%) [1]: 75% and 100%
Population Fragmented Nuclei (%) [1]: 22% and 17%
Population Healthy Nuclei (%) [1]: 71% and 74%
Population Hoechst High Intensity Objects (%) [1]: 2%
Population Mitochondria Different-Phenotype (%) [1]: 3% and 0%
Population Mitotic Cells (%) [1]: 25% and 0%
Population Normal (%) [1]: 97%
Total Cell Count [1]: 277 and 135
Population Apoptotic (%) [2]: 75% and 83%
Population Fragmented Nuclei (%) [2]: 31% and 14%
Population Healthy Nuclei (%) [2]: 61% and 75%
Population Hoechst High Intensity Objects (%) [2]: 1% and 2%
Population Mitochondria Different-Phenotype (%) [2]: 2%
Population Mitotic Cells (%) [2]: 25% and 16%
Population Normal (%) [2]: 98% and 97%
Total Cell Count [2]: 238 and 123
Population Apoptotic (%) [3]: 90% and 100%
Population Fragmented Nuclei (%) [3]: 21% and 20%
Population Healthy Nuclei (%) [3]: 69% and 70%
Population Hoechst High Intensity Objects (%) [3]: 2% and 1%
Population Mitochondria Different-Phenotype (%) [3]: 2% and 0%
Population Mitotic Cells (%) [3]: 10% and 0%
Population Normal (%) [3]: 97% and 98%
Total Cell Count [3]: 340 and 175
Population Apoptotic (%) [4]: 94% and 93%
Population Fragmented Nuclei (%) [4]: 26% and 22%
Population Healthy Nuclei (%) [4]: 67%
Population Hoechst High Intensity Objects (%) [4]: 1% and 2%
Population Mitochondria Different-Phenotype (%) [4]: 3% and 4%
Population Mitotic Cells (%) [4]: 5% and 6%
Population Normal (%) [4]: 98% and 97%
Total Cell Count [4]: 295 and 160
Population Apoptotic (%) [5]: 89% and 95%
Population Fragmented Nuclei (%) [5]: 17% and 15%
Population Healthy Nuclei (%) [5]: 74% and 75%
Population Hoechst High Intensity Objects (%) [5]: 2%
Population Mitochondria Different-Phenotype (%) [5]: 2%
Population Mitotic Cells (%) [5]: 10% and 5%
Population Normal (%) [5]: 97%
Total Cell Count [5]: 487 and 242
Population Apoptotic (%) [6]: 87% and 88%
Population Fragmented Nuclei (%) [6]: 21% and 16%
Population Healthy Nuclei (%) [6]: 70% and 72%
Population Hoechst High Intensity Objects (%) [6]: 2% and 1%
Population Mitochondria Different-Phenotype (%) [6]: 3%
Population Mitotic Cells (%) [6]: 12% and 11%
Population Normal (%) [6]: 97% and 98%
Total Cell Count [6]: 421 and 236

O=C1CSC(=O)N1C(CCc1ccncc1)COc1ccc(-c2cccc([N+](=O)[O-])c2)cc1 (configuration not stated)
Population Apoptotic (%) [1]: 46.67% and 30.43%
Population Fragmented Nuclei (%) [1]: 1.68% and 1.25%
Population Healthy Nuclei (%) [1]: 91.11% and 84.38%
Population Hoechst High Intensity Objects (%) [1]: 0% and 0.62%
Population Membrane Permeable-Phenotype (%) [1]: 0.26% and 4.44%
Population Mitochondria Different-Phenotype (%) [1]: 0.26% and 9.63%
Population Mitotic Cells (%) [1]: 53.33% and 69.57%
Population Normal (%) [1]: 100% and 99.38%
Population Pyknosed Nuclei (%) [1]: 7.21% and 14.37%
Population Tubulin-Different-Phenotype (%) [1]: 1.58% and 2.22%
Total Cell Count [1]: 416 and 161
Population Apoptotic (%) [2]: 42.24% and 24.39%
Population Fragmented Nuclei (%) [2]: 2.2% and 3.42%
Population Healthy Nuclei (%) [2]: 69.51% and 68.49%
Population Hoechst High Intensity Objects (%) [2]: 0.24% and 0%
Population Membrane Permeable-Phenotype (%) [2]: 53.68% and 77%
Population Mitochondria Different-Phenotype (%) [2]: 42.11% and 86%
Population Mitotic Cells (%) [2]: 57.76% and 75.61%
Population Normal (%) [2]: 99.76% and 100%
Population Pyknosed Nuclei (%) [2]: 28.29% and 28.08%
Population Tubulin-Different-Phenotype (%) [2]: 96.84% and 85%
Total Cell Count [2]: 411 and 146
Population Apoptotic (%) [3]: 40.38% and 40%
Population Fragmented Nuclei (%) [3]: 0.93% and 1.52%
Population Healthy Nuclei (%) [3]: 89.44% and 80.81%
Population Hoechst High Intensity Objects (%) [3]: 0.18% and 0%
Population Membrane Permeable-Phenotype (%) [3]: 0.62% and 1.88%
Population Mitochondria Different-Phenotype (%) [3]: 0.41% and 10%
Population Mitotic Cells (%) [3]: 59.62% and 60%
Population Normal (%) [3]: 99.82% and 100%
Population Pyknosed Nuclei (%) [3]: 9.63% and 17.68%
Population Tubulin-Different-Phenotype (%) [3]: 1.45% and 0.62%
Total Cell Count [3]: 541 and 198
Population Apoptotic (%) [4]: 50% and 31.58%
Population Fragmented Nuclei (%) [4]: 2.96% and 3.38%
Population Healthy Nuclei (%) [4]: 68.34% and 70.95%
Population Hoechst High Intensity Objects (%) [4]: 0.23% and 0%
Population Membrane Permeable-Phenotype (%) [4]: 43% and 73.33%
Population Mitotic Cells (%) [4]: 50% and 68.42%
Population Normal (%) [4]: 99.77% and 100%
Population Pyknosed Nuclei (%) [4]: 28.7% and 25.68%
Population Tubulin-Different-Phenotype (%) [4]: 96.67% and 89.52%
Total Cell Count [4]: 440 and 148
Population Apoptotic (%) [5]: 43.9% and 44.68%
Population Fragmented Nuclei (%) [5]: 2.54% and 3.2%
Population Healthy Nuclei (%) [5]: 89.11% and 83.14%
Population Hoechst High Intensity Objects (%) [5]: 0%
Population Membrane Permeable-Phenotype (%) [5]: 1.6% and 1.75%
Population Mitochondria Different-Phenotype (%) [5]: 0.34% and 6.64%
Population Mitotic Cells (%) [5]: 56.1% and 55.32%
Population Normal (%) [5]: 100%
Population Pyknosed Nuclei (%) [5]: 8.34% and 13.66%
Population Tubulin-Different-Phenotype (%) [5]: 1.94% and 1.75%
Total Cell Count [5]: 983 and 344
Population Apoptotic (%) [6]: 60.54% and 58.93%
Population Fragmented Nuclei (%) [6]: 4.41% and 4.12%
Population Healthy Nuclei (%) [6]: 68.57% and 62.94%
Population Hoechst High Intensity Objects (%) [6]: 0.18% and 0%
Population Membrane Permeable-Phenotype (%) [6]: 31.1% and 67.29%
Population Mitotic Cells (%) [6]: 39.46% and 41.07%
Population Normal (%) [6]: 99.82% and 100%
Population Pyknosed Nuclei (%) [6]: 27.02% and 32.94%
Population Tubulin-Different-Phenotype (%) [6]: 82.84% and 74.77%

CCCCCC(O)/C=C/[C@H]1C(=O)CC(O)C1C/C=C\CCCC(=O)O (some centres not stated)
Population Apoptotic (%) [1]: 60% and 88%
Population Fragmented Nuclei (%) [1]: 28% and 15%
Population Healthy Nuclei (%) [1]: 59% and 76%
Population Hoechst High Intensity Objects (%) [1]: 1% and 0%
Population Membrane Permeable-Phenotype (%) [1]: 5% and 8%
Population Mitochondria Different-Phenotype (%) [1]: 4% and 6%
Population Normal (%) [1]: 98% and 99%
Population Pyknosed Nuclei (%) [1]: 12% and 8%
Population Tubulin-Different-Phenotype (%) [1]: 4% and 8%
Total Cell Count [1]: 203 and 113
Population Apoptotic (%) [2]: 71% and 66%
Population Fragmented Nuclei (%) [2]: 23% and 16%
Population Healthy Nuclei (%) [2]: 69% and 73%
Population Hoechst High Intensity Objects (%) [2]: 2%
Population Membrane Permeable-Phenotype (%) [2]: 8% and 10%
Population Mitochondria Different-Phenotype (%) [2]: 3% and 2%
Population Mitotic Cells (%) [2]: 28% and 33%
Population Normal (%) [2]: 97%
Population Pyknosed Nuclei (%) [2]: 7% and 9%
Population Tubulin-Different-Phenotype (%) [2]: 5% and 4%
Total Cell Count [2]: 190 and 94
Population Apoptotic (%) [3]: 86% and 90%
Population Fragmented Nuclei (%) [3]: 27% and 16%
Population Healthy Nuclei (%) [3]: 63% and 74%
Population Hoechst High Intensity Objects (%) [3]: 2% and 0%
Population Membrane Permeable-Phenotype (%) [3]: 3% and 5%
Population Mitochondria Different-Phenotype (%) [3]: 0% and 7%
Population Mitotic Cells (%) [3]: 13% and 9%
Population Normal (%) [3]: 98% and 99%
Population Pyknosed Nuclei (%) [3]: 8%
Population Tubulin-Different-Phenotype (%) [3]: 1% and 4%
Total Cell Count [3]: 250 and 131
Population Apoptotic (%) [4]: 100% and 90%
Population Fragmented Nuclei (%) [4]: 23% and 16%
Population Healthy Nuclei (%) [4]: 66% and 74%
Population Hoechst High Intensity Objects (%) [4]: 1% and 2%
Population Membrane Permeable-Phenotype (%) [4]: 6% and 5%
Population Mitochondria Different-Phenotype (%) [4]: 4% and 1%
Population Mitotic Cells (%) [4]: 0% and 10%
Population Normal (%) [4]: 98% and 97%
Population Pyknosed Nuclei (%) [4]: 9% and 8%
Population Tubulin-Different-Phenotype (%) [4]: 4% and 2%
Total Cell Count [4]: 216 and 118
Population Apoptotic (%) [5]: 89% and 100%
Population Fragmented Nuclei (%) [5]: 19% and 13%
Population Healthy Nuclei (%) [5]: 71% and 79%
Population Hoechst High Intensity Objects (%) [5]: 2%
Population Membrane Permeable-Phenotype (%) [5]: 4% and 5%
Population Mitochondria Different-Phenotype (%) [5]: 3% and 4%
Population Mitotic Cells (%) [5]: 10% and 0%
Population Normal (%) [5]: 97%
Population Pyknosed Nuclei (%) [5]: 8% and 7%
Population Tubulin-Different-Phenotype (%) [5]: 2% and 3%
Total Cell Count [5]: 334 and 189
Population Apoptotic (%) [6]: 89% and 100%
Population Fragmented Nuclei (%) [6]: 23% and 21%
Population Healthy Nuclei (%) [6]: 67% and 70%
Population Hoechst High Intensity Objects (%) [6]: 3% and 2%
Population Membrane Permeable-Phenotype (%) [6]: 6% and 7%
Population Mitochondria Different-Phenotype (%) [6]: 3%
Population Mitotic Cells (%) [6]: 10% and 0%
Population Normal (%) [6]: 96% and 97%
Population Pyknosed Nuclei (%) [6]: 9% and 7%
Population Tubulin-Different-Phenotype (%) [6]: 4% and 3%
Total Cell Count [6]: 302 and 161
